Reference: ChEMBL document CHEMBL3853298, “Total synthesis and in vitro bioevaluation of clavaminols A, C, H & deacetyl clavaminol H as potential chemotherapeutic and antibiofilm agents” (Eur J Med Chem, 2016)

Key:
[1] = Cytotoxicity against human SKOV3 cells assessed as cell growth inhibition by MTT assay; type: functional, cell-based; settings: SK-OV-3
[2] = Cytotoxicity against human DU145 cells assessed as cell growth inhibition by MTT assay; type: functional, cell-based; settings: DU-145
Staphylococcus aureus [3] = test: Antibacterial activity against Staphylococcus aureus MTCC 96 after 24 hrs by well diffusion method; type: functional; settings: MTCC 96, 24 h
In short: (§1)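 Bacteria spread (0.1 mL suspension) on Mueller-Hinton agar; 6.0 mm wells loaded with compound over a 250 to 0.48 per-well dose range, methanol as negative control. Incubated 24 h at 37 °C. MIC taken as the lowest concentration still giving an inhibition zone. Duplicates, mean reported.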

Bacillus subtilis [4] = test: Antibacterial activity against Bacillus subtilis MTCC 121 after 24 hrs by well diffusion method; type: functional; settings: MTCC 121, 24 h; in short: as §1
Micrococcus luteus [5] = test: Antibacterial activity against Micrococcus luteus MTCC 2470 after 24 hrs by well diffusion method; type: functional; settings: MTCC 2470, 24 h; in short: as §1
Staphylococcus aureus [6] = test: Antibacterial activity against Staphylococcus aureus MLS16 MTCC 2940 after 24 hrs by well diffusion method; type: functional; settings: MLS16 MTCC 2940, 24 h; in short: as §1
Raoultella planticola [7] = test: Antibacterial activity against Klebsiella planticola MTCC 530 after 24 hrs by well diffusion method; type: functional; settings: MTCC 530, 24 h; in short: as §1
Escherichia coli [8] = test: Antibacterial activity against Escherichia coli MTCC 739 after 24 hrs by well diffusion method; type: functional; settings: MTCC 739, 24 h; in short: as §1
Pseudomonas aeruginosa [9] = test: Antibacterial activity against Pseudomonas aeruginosa MTCC 2453 after 24 hrs by well diffusion method; type: functional; settings: MTCC 2453, 24 h; in short: as §1
Candida albicans [10] = test: Antifungal activity against Candida albicans MTCC 227 after 24 hrs by well diffusion method; type: functional; settings: MTCC 227, 24 h
In short: (§2)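 Candida/Issatchenkia lawns (0.1 mL suspension) on Mueller-Hinton agar; 6.0 mm bored wells receive compound across a 250 to 0.48 per-well dose range, methanol as negative control. Plates kept 24 h at 30 °C. MIC is the lowest concentration producing a visible inhibition zone. Duplicate runs, mean values.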

Candida albicans [11] = test: Antifungal activity against Candida albicans MTCC 183 after 24 hrs by well diffusion method; type: functional; settings: MTCC 183, 24 h; in short: as §2
Candida albicans [12] = test: Antifungal activity against Candida albicans MTCC 854 after 24 hrs by well diffusion method; type: functional; settings: MTCC 854, 24 h; in short: as §2
Candida albicans [13] = test: Antifungal activity against Candida albicans MTCC 1637 after 24 hrs by well diffusion method; type: functional; settings: MTCC 1637, 24 h; in short: as §2
Candida albicans [14] = test: Antifungal activity against Candida albicans MTCC 3017 after 24 hrs by well diffusion method; type: functional; settings: MTCC 3017, 24 h; in short: as §2
Candida albicans [15] = test: Antifungal activity against Candida albicans MTCC 3018 after 24 hrs by well diffusion method; type: functional; settings: MTCC 3018, 24 h; in short: as §2
Candida albicans [16] = test: Antifungal activity against Candida albicans MTCC 3958 after 24 hrs by well diffusion method; type: functional; settings: MTCC 3958, 24 h; in short: as §2
Candida albicans [17] = test: Antifungal activity against Candida albicans MTCC 4748 after 24 hrs by well diffusion method; type: functional; settings: MTCC 4748, 24 h; in short: as §2
Candida albicans [18] = test: Antifungal activity against Candida albicans MTCC 7315 after 24 hrs by well diffusion method; type: functional; settings: MTCC 7315, 24 h; in short: as §2
[19] = Antifungal activity against Candida parapsilosis MTCC 1744 after 24 hrs by well diffusion method; type: functional; in short: as §2
[Candida] aaseri [20] = Antifungal activity against Candida aaseri MTCC 1962 after 24 hrs by well diffusion method; type: functional; settings: Yamadazyma aaseri, MTCC 1962, 24 h; in short: as §2
[21] = Antifungal activity against Candida glabrata MTCC 3019 after 24 hrs by well diffusion method; type: functional; settings: Nakaseomyces glabratus; in short: as §2
[22] = Antifungal activity against Candida krusei MTCC 3020 after 24 hrs by well diffusion method; type: functional; settings: Pichia kudriavzevii; in short: as §2
Pichia sporocuriosa [23] = test: Antifungal activity against Issatchenkia hanoiensis MTCC 4755 after 24 hrs by well diffusion method; type: functional; settings: MTCC 4755, 24 h; in short: as §2
Staphylococcus aureus [24] = test: Bactericidal activity against Staphylococcus aureus MTCC 96 after 24 hrs; type: functional; settings: MTCC 96, 24 h
In short: (§3)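 Broth macrodilution in Mueller Hinton broth, compound serially diluted from 150 down to 0. Overnight bacterial culture added to a final 1.5 × 10^8 CFU/mL (0.5 McFarland), 24 h at 37 °C. Suspension then subcultured onto Mueller Hinton agar for 24 h at 37 °C. MBC is the lowest concentration killing the strain. Duplicates.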

Bacillus subtilis [25] = test: Bactericidal activity against Bacillus subtilis MTCC 121 after 24 hrs; type: functional; settings: MTCC 121, 24 h; in short: as §3
Staphylococcus aureus [26] = test: Bactericidal activity against Staphylococcus aureus MLS16 MTCC 2940 after 24 hrs; type: functional; settings: MLS16 MTCC 2940, 24 h; in short: as §3
Micrococcus luteus [27] = test: Bactericidal activity against Micrococcus luteus MTCC 2470 after 24 hrs; type: functional; settings: MTCC 2470, 24 h; in short: as §3
Raoultella planticola [28] = test: Bactericidal activity against Klebsiella planticola MTCC 530 after 24 hrs; type: functional; settings: MTCC 530, 24 h; in short: as §3
Escherichia coli [29] = test: Bactericidal activity against Escherichia coli MTCC 739 after 24 hrs; type: functional; settings: MTCC 739, 24 h; in short: as §3
Pseudomonas aeruginosa [30] = test: Bactericidal activity against Pseudomonas aeruginosa MTCC 2453 after 24 hrs; type: functional; settings: MTCC 2453, 24 h; in short: as §3
Candida albicans [31] = test: Fungicidal activity against Candida albicans MTCC 183 after 24 hrs; type: functional; settings: MTCC 183, 24 h
In short: (§4)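 Candida grown overnight in Mueller Hinton broth. Compound serially diluted in the same broth from 150 to 0 and inoculated to a final 1.5 × 10^8 CFU/mL (0.5 McFarland), then 24 h at 37 °C. Tube contents plated onto Mueller Hinton agar for 24 h at 37 °C. MFC is the lowest concentration killing the yeast. Duplicates.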

Candida albicans [32] = test: Fungicidal activity against Candida albicans MTCC 227 after 24 hrs; type: functional; settings: MTCC 227, 24 h; in short: as §4
Candida albicans [33] = test: Fungicidal activity against Candida albicans MTCC 854 after 24 hrs; type: functional; settings: MTCC 854, 24 h; in short: as §4
Candida albicans [34] = test: Fungicidal activity against Candida albicans MTCC 1637 after 24 hrs; type: functional; settings: MTCC 1637, 24 h; in short: as §4
Candida albicans [35] = test: Fungicidal activity against Candida albicans MTCC 3017 after 24 hrs; type: functional; settings: MTCC 3017, 24 h; in short: as §4
Candida albicans [36] = test: Fungicidal activity against Candida albicans MTCC 3018 after 24 hrs; type: functional; settings: MTCC 3018, 24 h; in short: as §4
Candida albicans [37] = test: Fungicidal activity against Candida albicans MTCC 3958 after 24 hrs; type: functional; settings: MTCC 3958, 24 h; in short: as §4
Candida albicans [38] = test: Fungicidal activity against Candida albicans MTCC 4748 after 24 hrs; type: functional; settings: MTCC 4748, 24 h; in short: as §4
Candida albicans [39] = test: Fungicidal activity against Candida albicans MTCC 7315 after 24 hrs; type: functional; settings: MTCC 7315, 24 h; in short: as §4
Candida parapsilosis = test: Fungicidal activity against Candida parapsilosis MTCC 1744 after 24 hrs; type: functional; settings: Lodderomyces parapsilosis, MTCC 1744, 24 h
In short: (§5)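 Broth dilution in Mueller Hinton broth with serial compound concentrations from […]. Overnight Candida cultures added to a final 1.5 × 10^8 CFU/mL (0.5 McFarland). Incubated 24 h at 37 °C, then 10 µL of each tube plated on Mueller Hinton agar for 24 h at 37 °C. MFC taken as the lowest concentration that kills the strain. Run in duplicate.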

[Candida] aaseri [40] = Fungicidal activity against Candida aaseri MTCC 1962 after 24 hrs; type: functional; settings: Yamadazyma aaseri, MTCC 1962, 24 h; in short: as §4
Nakaseomyces glabratus = test: Fungicidal activity against Candida glabrata MTCC 3019 after 24 hrs; type: functional; settings: MTCC 3019, 24 h; in short: as §4
Pichia kudriavzevii = test: Fungicidal activity against Candida krusei MTCC 3020 after 24 hrs; type: functional; settings: MTCC 3020, 24 h; in short: as §5
Pichia sporocuriosa [41] = test: Fungicidal activity against Issatchenkia hanoiensis MTCC 4755 after 24 hrs; type: functional; settings: MTCC 4755, 24 h; in short: as §5
Staphylococcus aureus [42] = test: Antibiofilm activity against Staphylococcus aureus MTCC 96 incubated for 24 hrs under static condition by crystal violet staining-based assay; type: functional
In short: (§6)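 Strains grown overnight in tryptone soy broth with 0.5% glucose. Compound (250 to 0) mixed with inoculum at 5 × 10^5 CFU/mL in polystyrene microtiter plates. Non-adherent cells washed off with PBS; wells stained with 0.1% crystal violet, dye solubilised in 95% ethanol, absorbance read at 540 nm. IC50 for 50% biofilm inhibition taken from dose-response curves. Triplicates, mean ± S.D.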

Bacillus subtilis [43] = test: Antibiofilm activity against Bacillus subtilis MTCC 121 incubated for 24 hrs under static condition by crystal violet staining-based assay; type: functional; in short: as §6
Staphylococcus aureus [44] = test: Antibiofilm activity against Staphylococcus aureus MLS16 MTCC 2940 incubated for 24 hrs under static condition by crystal violet staining-based assay; type: functional; in short: as §6
Micrococcus luteus [45] = test: Antibiofilm activity against Micrococcus luteus MTCC 2470 incubated for 24 hrs under static condition by crystal violet staining-based assay; type: functional; in short: as §6
Raoultella planticola [46] = test: Antibiofilm activity against Klebsiella planticola MTCC 530 incubated for 24 hrs under static condition by crystal violet staining-based assay; type: functional; in short: as §6
Escherichia coli [47] = test: Antibiofilm activity against Escherichia coli MTCC 739 incubated for 24 hrs under static condition by crystal violet staining-based assay; type: functional; in short: as §6
Pseudomonas aeruginosa [48] = test: Antibiofilm activity against Pseudomonas aeruginosa MTCC 2453 incubated for 24 hrs under static condition by crystal violet staining-based assay; type: functional; in short: as §6

CCCCCCCCC[C@H](O)[C@H](N)CO
9.2 µg/mL: IC50 (Raoultella planticola [46])
33.6 µM: IC50 [1]
4.6 µg/mL: INH (Escherichia coli [47])
4.5 µg/mL: IC50 (Staphylococcus aureus [42])
2.3 µg/mL: IC50 (Micrococcus luteus [45])
7.8 µg/mL: MIC (Staphylococcus aureus [3]) | MIC (Escherichia coli [8]) | MIC (Pseudomonas aeruginosa [9]) | MIC (Candida albicans [13]) | MIC (Candida albicans [16]) | MIC [22] | MBC (Staphylococcus aureus [24]) | MBC (Bacillus subtilis [25]) | MBC (Staphylococcus aureus [26]) | MBC (Micrococcus luteus [27])
2.6 µg/mL: IC50 (Bacillus subtilis [43])
15.6 µg/mL: MIC (Raoultella planticola [7]) | MIC (Candida albicans [10]) | MIC (Candida albicans [11]) | MIC (Candida albicans [12]) | MIC (Candida albicans [14]) | MIC (Candida albicans [15]) | MIC (Candida albicans [17]) | MIC ([Candida] aaseri [20]) | MIC [21] | MIC (Pichia sporocuriosa [23]) | MBC (Escherichia coli [29]) | MBC (Pseudomonas aeruginosa [30]) | MFC (Candida albicans [31]) | MFC (Candida albicans [33]) | MFC (Candida albicans [34]) | MFC (Candida albicans [36]) | MFC (Candida albicans [37]) | MFC (Nakaseomyces glabratus) | MFC (Pichia kudriavzevii)
2.1 µg/mL: IC50 (Staphylococcus aureus [44])
3.9 µg/mL: MIC (Bacillus subtilis [4]) | MIC (Micrococcus luteus [5]) | MIC (Staphylococcus aureus [6]) | INH (Pseudomonas aeruginosa [48])
31.2 µg/mL: MIC (Candida albicans [18]) | MIC [19] | MBC (Raoultella planticola [28]) | MFC (Candida albicans [32]) | MFC (Candida albicans [35]) | MFC (Candida albicans [38]) | MFC ([Candida] aaseri [40]) | MFC (Pichia sporocuriosa [41])
62.5 µg/mL: MFC (Candida albicans [39]) | MFC (Candida parapsilosis)
34.1 µM: IC50 [2]
